Series [1] relates to PC-12. Kind of series: Inhibition of H2O2-induced ROS generation in rat PC12 cells assessed as intracellular ROS level at 5 uM preincubated for 6 hrs followed by H2O2 addition measured after 18 hrs by DCFH-DA staining based fluorimetric method relative to control. Type of series: functional. Further details: scale not given: the % may be the effect or the level left. The method, boiled down: (§1)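 PC12 cells at 1×10^4/well in RPMI with 10% FBS and penicillin/streptomycin, 24 h at 37 °C, 5% CO2. Test samples (1, 5, 10, 50 µM; ≤0.5% DMSO) for 6 h, PBS wash, then H2O2 150 µM for 18 h. Loaded with 10 µM DCFH-DA for 30 min at 37 °C in the dark, washed twice. DCF fluorescence read at ex 485/em 528 nm as % of untreated control. Three independent experiments, mean ± SEM.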

Series [2] relates to PC-12. Put plainly: Neuroprotection against H2O2-induced cell death in rat PC12 cells assessed as cell viability at 5 uM preincubated for 3 hrs followed by H2O2 stimulation measured after 2 hrs by MTT assay (reference value: 25.2 to 41.8%). In kind it is functional. To be noted: read-out: Activity. On the technique in general: Formazan colour is commonly taken as a measure of viable cells.

Series [3] addresses T1, Acetylcholinesterase (Electrophorus electricus, UniProt O42275). Kind of series: Inhibition of electric eel AChE using acetylthiocholine iodide as substrate pretreated for 5 mins followed by substrate addition by Ellman's method.
Series [4] has as its target Amyloid-beta precursor protein (Homo sapiens) (UniProt P05067). Kind of series: Potency index, ratio of compound effect to rifampicin effect for inhibition of amyloid beta (1 to 42) (unknown origin) self-induced aggregation at 100 uM.
Series [5] is described as follows: Metal chelating activity assessed as mole fraction of compound required to show 2:1 stoichiometry for compound-Cu2+ complex at 40 uM after 30 mins by UV titration method. Summed up: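 Molar ratio method: 2.5 mL of 40 µM ligand in methanol titrated with CuCl2 (1000 µM in methanol) in 0.01 mL steps. Absorbance at 365 nm plotted against mole fraction; stoichiometry read from where the two straight lines cross.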

Series [6] is described as follows: Metal chelating activity assessed as compound-Ca2+ complex formation at 20 uM after 30 mins by UV-visible spectrophotometric analysis. The method, boiled down: (§2)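 Compound (final 20 µM in methanol) mixed with metal salt (CuCl2, FeSO4, ZnCl2, AlCl3, MgCl2 or CaCl2, final 20 µM in methanol). After 30 min at room temperature, UV spectra recorded from 200 to 500 nm in 1-cm quartz cells on a dual-beam spectrophotometer.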

For series [7], the system named is PC-12. Kind of series: Neuroprotection against H2O2-induced cell death in rat PC12 cells assessed as cell viability at 10 uM preincubated for 3 hrs followed by H2O2 stimulation measured after 2 hrs by MTT assay (reference value: 25.2 to 41.8%). To be noted: read-out: Activity. In kind it is functional.
In series [8] the test system is PC-12. Put plainly: Inhibition of H2O2-induced ROS generation in rat PC12 cells preincubated for 6 hrs followed by H2O2 addition measured after 18 hrs by DCFH-DA staining based fluorimetric method. Type of series: functional, cell-based. Summed up:
as §1

Series [9] can be described thus: Inhibition of soybean 15-LOX assessed as reduction in conversion of linoleic acid to 13-hydroperoxylinoleic acid by spectrophotometric method. Also noted: species or system Glycine max. The method, boiled down: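 Soybean lipoxygenase type 1-B (final 167 U/mL) with compound (DMSO stock diluted in 0.1 M phosphate buffer pH 8) and linoleic acid (134 mM in ethanol) at room temperature. Formation of 13-hydroperoxylinoleic acid followed spectrophotometrically at 234 nm.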

Series [10] relates to PC-12. Kind of series: Inhibition of H2O2-induced ROS generation in rat PC12 cells assessed as intracellular ROS level at 50 uM preincubated for 6 hrs followed by H2O2 addition measured after 18 hrs by DCFH-DA staining based fluorimetric method relative to control. In kind it is functional. Also noted: scale not given: the % may be the effect or the level left. Summed up:
as §1

Series [11] is described as follows: Metal chelating activity assessed as compound-Zn2+ complex formation at 20 uM after 30 mins by UV-visible spectrophotometric analysis. The method, boiled down: as §2
Series [12] deals with PC-12. Kind of series: Cytotoxicity against rat PC12 cells assessed as effect on cell viability at 1 to 50 uM by MTT assay. In kind it is cell-based. To be noted: pc-12, 50 µM.
Series [13] is described as follows: Metal chelating activity assessed as compound-Fe2+ complex formation at 20 uM after 30 mins by UV-visible spectrophotometric analysis. The method, boiled down: as §2
Series [14] can be described thus: Metal chelating activity assessed as compound-Mg2+ complex formation at 20 uM after 30 mins by UV-visible spectrophotometric analysis. Summed up:
as §2

Series [15] addresses Cholinesterase (Equus caballus, UniProt P81908). Put plainly: Inhibition of equine serum BuChE using butyrylthiocholine iodide as substrate pretreated for 5 mins followed by substrate addition by Ellman's method. The method, boiled down: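 Ellman assay with horse serum BuChE (5 IU/mL) in 0.1 M phosphate buffer pH 8.0 with DTNB. Compound was preincubated with enzyme 5 min, then butyrylthiocholine iodide was added. Absorbance read at 412 nm. IC50 from a log concentration vs % inhibition curve; triplicate runs.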
(In general: DTNB colorimetry detects thiols as they appear.)

Series [16] has as its system PC-12. Put plainly: Inhibition of H2O2-induced ROS generation in rat PC12 cells assessed as intracellular ROS level at 1 uM preincubated for 6 hrs followed by H2O2 addition measured after 18 hrs by DCFH-DA staining based fluorimetric method relative to control. Type of series: functional. Also noted: scale not given: the % may be the effect or the level left. The method, boiled down:
as §1

In series [17] the target is T1, Acetylcholinesterase. Kind of series: Non-competitive inhibition of electric eel AChE using varying levels of acetylthiocholine iodide as substrate pretreated for 5 mins followed by substrate addition by Lineweaver-Burk plot analysis.
A short description of series [18]: Metal chelating activity assessed as compound-Al3+ complex formation at 20 uM after 30 mins by UV-visible spectrophotometric analysis. Summed up: as §2
In series [19] the test system is SH-SY5Y. Kind of series: Inhibition of amyloid beta (1 to 42) (unknown origin)-induced cell death in human SH-SY5Y cells assessed as cell viability at 10 uM preincubated for 3 hrs followed by amyloid beta (1 to 42) addition measured after 24 hrs by MTT assay relative to control. The conditions noted are these: read-out: Activity. In kind it is functional. Summed up: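 SH-SY5Y cells grown in DMEM with 10% FBS, 1% L-glutamine and antibiotics, seeded at 5×10^3/well. Pretreated 3 h with compound (10 or 50 µM), then Aβ1-42 10 µM added for 24 h. MTT, formazan dissolved in DMSO, A570. Viability as blank-corrected % of untreated control; three independent experiments, mean ± SEM.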

Series [20] addresses Acetylcholinesterase (Electrophorus electricus) (UniProt O42275). Put plainly: Mixed-type inhibition of electric eel AChE using varying levels of acetylthiocholine iodide as substrate pretreated for 5 mins followed by substrate addition by Lineweaver-Burk plot analysis. The method, boiled down:
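Electric eel AChE (5 IU/mL) by Ellman method in 0.1 M phosphate buffer pH 8.0 with DTNB. Inhibitor was preincubated 5 min, then acetylthiocholine iodide was added at different concentrations. Absorbance followed at 412 nm. Inhibition type from reciprocal Lineweaver-Burk plots; Ki from a secondary replot of slope vs inhibitor concentration.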

In series [21] the test system is PC-12. Kind of series: Neuroprotection against H2O2-induced cell death in rat PC12 cells assessed as cell viability at 1 uM preincubated for 3 hrs followed by H2O2 stimulation measured after 2 hrs by MTT assay (reference value: 25.2 to 41.8%). Type of series: functional. The conditions noted are these: read-out: Activity.
The test system of series [22] is PC-12. Put plainly: Neuroprotection against H2O2-induced cell death in rat PC12 cells assessed as cell viability at 50 uM preincubated for 3 hrs followed by H2O2 stimulation measured after 2 hrs by MTT assay (reference value: 25.2 to 41.8%). To be noted: read-out: Activity. Type of series: functional.
Series [23] deals with PC-12. Kind of series: Neuroprotection against H2O2-induced cell death in rat PC12 cells assessed as increase in cell viability preincubated for 3 hrs followed by H2O2 stimulation measured after 2 hrs by MTT assay. In kind it is functional, cell-based.

What is called IC50 is the point on the concentration scale where inhibition reaches its midpoint. What is called Ki is a dissociation constant, usually derived from enzyme kinetics or from competition with a known ligand.

Calls of active or inactive are those of the source. No cut-off for these calls is given here.

T1 sequence (O42275 whole entry): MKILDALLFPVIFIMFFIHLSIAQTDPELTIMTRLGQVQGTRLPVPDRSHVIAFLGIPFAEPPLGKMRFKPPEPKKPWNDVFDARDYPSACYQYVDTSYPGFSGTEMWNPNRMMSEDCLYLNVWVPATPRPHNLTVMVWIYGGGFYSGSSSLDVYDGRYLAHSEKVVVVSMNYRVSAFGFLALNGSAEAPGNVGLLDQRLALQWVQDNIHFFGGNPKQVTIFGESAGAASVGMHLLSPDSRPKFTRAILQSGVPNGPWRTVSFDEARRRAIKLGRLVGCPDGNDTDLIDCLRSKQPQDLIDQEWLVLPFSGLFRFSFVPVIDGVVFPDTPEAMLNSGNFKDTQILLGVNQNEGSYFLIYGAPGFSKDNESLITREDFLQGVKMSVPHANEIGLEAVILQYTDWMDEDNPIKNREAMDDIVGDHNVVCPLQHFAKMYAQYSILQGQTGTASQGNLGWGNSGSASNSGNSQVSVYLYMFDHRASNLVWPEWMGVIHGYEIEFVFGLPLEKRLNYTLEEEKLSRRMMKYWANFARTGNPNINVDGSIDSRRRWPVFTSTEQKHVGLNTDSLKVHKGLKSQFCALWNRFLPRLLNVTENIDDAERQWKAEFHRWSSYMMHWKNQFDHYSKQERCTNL
Chain of Acetylcholinesterase (Electrophorus electricus) (O42275 24-633 limits assumed): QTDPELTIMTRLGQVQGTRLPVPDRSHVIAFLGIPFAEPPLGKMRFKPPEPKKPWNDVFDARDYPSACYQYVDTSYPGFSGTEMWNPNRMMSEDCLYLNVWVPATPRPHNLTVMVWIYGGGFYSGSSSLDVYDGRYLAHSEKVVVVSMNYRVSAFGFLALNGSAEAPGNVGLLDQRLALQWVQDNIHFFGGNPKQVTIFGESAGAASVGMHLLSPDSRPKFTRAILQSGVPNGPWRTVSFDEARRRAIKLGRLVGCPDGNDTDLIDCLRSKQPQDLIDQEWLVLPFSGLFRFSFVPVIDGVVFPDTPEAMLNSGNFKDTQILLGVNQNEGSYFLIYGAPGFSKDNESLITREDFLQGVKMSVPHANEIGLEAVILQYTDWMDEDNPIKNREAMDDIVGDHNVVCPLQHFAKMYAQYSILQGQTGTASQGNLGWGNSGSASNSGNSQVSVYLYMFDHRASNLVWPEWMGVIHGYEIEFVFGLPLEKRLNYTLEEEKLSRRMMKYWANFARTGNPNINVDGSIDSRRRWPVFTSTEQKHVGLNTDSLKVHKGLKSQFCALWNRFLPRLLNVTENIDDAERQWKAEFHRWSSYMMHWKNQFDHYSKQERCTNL
Chain of Cholinesterase (P81908 whole entry): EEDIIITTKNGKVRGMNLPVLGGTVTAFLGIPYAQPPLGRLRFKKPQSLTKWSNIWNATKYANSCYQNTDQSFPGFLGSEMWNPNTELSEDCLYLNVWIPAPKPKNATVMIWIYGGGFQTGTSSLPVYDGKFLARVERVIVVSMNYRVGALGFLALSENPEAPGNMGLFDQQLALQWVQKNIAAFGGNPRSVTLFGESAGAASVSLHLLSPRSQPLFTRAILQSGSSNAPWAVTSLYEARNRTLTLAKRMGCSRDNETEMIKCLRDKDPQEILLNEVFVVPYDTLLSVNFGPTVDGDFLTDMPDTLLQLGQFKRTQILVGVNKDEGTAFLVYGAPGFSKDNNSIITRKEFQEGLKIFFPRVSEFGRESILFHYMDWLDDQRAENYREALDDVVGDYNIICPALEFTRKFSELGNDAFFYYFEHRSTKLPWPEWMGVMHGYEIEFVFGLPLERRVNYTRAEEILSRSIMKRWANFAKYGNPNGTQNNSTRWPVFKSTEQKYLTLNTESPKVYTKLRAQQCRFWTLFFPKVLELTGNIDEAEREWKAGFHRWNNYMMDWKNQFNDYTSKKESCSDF
Chain of Amyloid-beta precursor protein (Homo sapiens) (P05067 whole entry): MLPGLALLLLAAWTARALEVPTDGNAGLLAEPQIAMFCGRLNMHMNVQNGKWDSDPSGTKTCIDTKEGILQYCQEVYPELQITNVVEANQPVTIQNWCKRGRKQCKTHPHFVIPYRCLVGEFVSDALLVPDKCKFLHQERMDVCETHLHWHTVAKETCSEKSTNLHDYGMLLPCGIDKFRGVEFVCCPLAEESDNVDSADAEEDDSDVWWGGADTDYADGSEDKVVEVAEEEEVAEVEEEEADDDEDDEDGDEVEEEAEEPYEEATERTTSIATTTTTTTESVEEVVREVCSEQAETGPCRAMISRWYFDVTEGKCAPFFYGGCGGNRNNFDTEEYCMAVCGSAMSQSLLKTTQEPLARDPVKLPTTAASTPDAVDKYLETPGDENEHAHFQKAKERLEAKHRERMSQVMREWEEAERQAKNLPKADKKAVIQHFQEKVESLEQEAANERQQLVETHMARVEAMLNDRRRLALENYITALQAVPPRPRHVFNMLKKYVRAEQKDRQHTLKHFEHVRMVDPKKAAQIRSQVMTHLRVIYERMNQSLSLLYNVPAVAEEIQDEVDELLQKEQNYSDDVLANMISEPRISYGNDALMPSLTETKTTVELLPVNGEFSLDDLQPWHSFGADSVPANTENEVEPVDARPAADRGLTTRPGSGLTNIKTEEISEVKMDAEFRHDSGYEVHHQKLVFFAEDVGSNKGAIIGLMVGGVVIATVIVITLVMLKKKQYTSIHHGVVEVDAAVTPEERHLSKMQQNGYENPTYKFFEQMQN

With `COc1ccc(-c2cc3ccc(OCCCn4cc(CNC(=O)CCCCC5CCSS5)nn4)cc3oc2=O)cc1OC` (stereo not drawn), the Activity is 79.32% in series [1]; 0.5 molar ratio in series [5]; 91.6% in [10]; “Non-Toxic” in [12]; 88.84% in [16]; “Dose-dependent effect” in series [23]. Moreover, the viability at 5 µM in series [2] is 40.6%. Besides, the IC50 is 16.4 µM in series [3], > 100 µM in series [9] and 49.4 µM in [15]. Moreover, the Ratio in series [4] came to 2. Moreover, the outcome in series [6], in series [11], in [14] and in series [18] was inactive. The viability at 10 µM in series [7] is 43.5%; in series [19] it was 64.7%. Moreover, the inhibition result in series [8] is “Dose-dependent effect”. In addition, in [13], the outcome was Active. Besides, the Ki in series [17] was 6.91 µM. For the same compound, the inhibition entry in [20] was “Active”. The viability at 1 µM in series [21] turned out to be 39.3%. The viability at 50 µM in [22] came to 49.5%.

The values are drawn from ChEMBL document CHEMBL4152262, “Design, synthesis and evaluation of novel multi-target-directed ligands for treatment of Alzheimer's disease based on coumarin and lipoic acid scaffolds” (Eur J Med Chem, 2018).
